Data as given in ChEMBL document CHEMBL4376884, “Toward a Rational Design of Polyamine-Based Zinc-Chelating Agents for Cancer Therapies” (J Med Chem, 2020).
Activity calls are given as the source filed them. No cut-off for these calls is given here.

Assays:
Fibroblast = test: Cytotoxicity against human Fibroblast assessed as reduction in cell viability incubated for 48 hrs by cell titer-glo assay; assay type: cell-based
Outline: (§1)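 Dose-response: cells plated, treated 24 h later for 48 h, then ATP measured by CellTiter-Glo luminescence. IC50 given as mean ± SD from three independent experiments, each in triplicate. Fibroblasts came from individuals. Cells were kept in RPMI or DMEM with 10% heat-inactivated FBS and penicillin/streptomycin at 37 °C, 5% CO2.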

LN-229 [1] = test: Antiproliferative activity against human LN229 cells assessed as reduction in cell viability incubated for 48 hrs by cell titer-glo assay; assay type: functional, cell-based; settings: LN-229, 48 h; outline: as §1
PC-3 [2] = test: Antiproliferative activity against human PC3 cells assessed as reduction in cell viability at 10 uM incubated for 48 hrs in presence of Zn2+ ion by MTT assay; assay type: functional, cell-based
Outline: (§2)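 LN229 and PC3 cells plated, then 24 h later given 10 µM compound with or without 15 µM ZnCl2, CuCl2, FeCl2 or FeCl3 for 48 h. Medium replaced, MTT (12 mM solution) added for 4 h, formazan dissolved in DMSO, absorbance read at 540 nm. Percent viable versus untreated; mean ± SD of three experiments in triplicate.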

LN-229 [3] = test: Antiproliferative activity against human LN229 cells assessed as reduction in cell viability at 10 uM incubated for 48 hrs in presence of Fe2+ ion by MTT assay; assay type: functional, cell-based; outline: as §2
LN-229 [4] = test: Antiproliferative activity against human LN229 cells assessed as reduction in cell viability at 10 uM incubated for 48 hrs by cell titer-glo assay; assay type: functional, cell-based
Outline: (§3)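 Cells plated and treated 24 h later with 10 µM compound for 48 h; viable cells quantified by CellTiter-Glo ATP luminescence. Expressed as percentage of viable cells relative to untreated; mean ± SD of three independent experiments, each in triplicate.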

Z-138 [5] = test: Antiproliferative activity against human Z138 cells assessed as reduction in cell viability incubated for 48 hrs by cell titer-glo assay; assay type: functional, cell-based; settings: Z-138, 48 h; outline: as §1
[6] = Metal chelating activity assessed as Zn2+-compound complex formation at physiological pH 7.4 by quantum mechanical studies
Outline: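 Zn2+ complexes modelled by DFT, B3LYP, gas phase. Basis set def2-SV(P), with MDF10 Stuttgart-Dresden effective core potential for Zn and Grimme dispersion correction. Vibrational frequencies and zero-point correction computed for each minimum.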

PC-3 [7] = test: Induction of cell morphological changes in human PC3 cells assessed as loss of cell adherence at 10 uM incubated for 24 to 48 hrs by phase contrast microscopy; assay type: functional, cell-based
Outline: (§4)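 LN229 and PC3 cells exposed to 10 µM compound for the indicated time-points, then imaged live by phase-contrast microscopy for morphology.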

Granta-519 [8] = test: Antiproliferative activity against human GRANTA-519 cells assessed as reduction in cell viability at 10 uM incubated for 48 hrs by cell titer-glo assay; assay type: functional, cell-based; outline: as §3
LN-229 [9] = test: Cell cycle arrest in human LN229 cells assessed as cell accumulation at G2/M phase at 10 uM incubated for 48 hrs by propidium iodide staining based flow cytometry analysis relative to control; assay type: functional
PC-3 [10] = test: Induction of apoptosis in human PC3 cells assessed as early apoptotic cells at 10 uM incubated for 24 hrs by annexin V-FITC and propidium iodide staining based flow cytometry analysis (reference value: 0.24 %); assay type: functional
Z-138 [11] = test: Antiproliferative activity against human Z138 cells assessed as reduction in cell viability at 10 uM incubated for 48 hrs by cell titer-glo assay; assay type: functional, cell-based; outline: as §3
Homo sapiens = species: Homo sapiens; test: Antiproliferative activity against human JMV2 cells assessed as reduction in cell viability at 10 uM incubated for 48 hrs by cell titer-glo assay; assay type: functional, cell-based; outline: as §3
PC-3 [12] = test: Induction of apoptosis in human PC3 cells at 10 uM incubated for 24 to 48 hrs by annexin V-FITC and propidium iodide staining based flow cytometric analysis; assay type: functional, cell-based
PC-3 [13] = test: Induction of apoptosis in human PC3 cells assessed as early apoptotic cells at 10 uM incubated for 72 hrs by annexin V-FITC and propidium iodide staining based flow cytometry analysis (reference value: 0.24 %); assay type: functional
PC-3 [14] = test: Induction of cellular senescence in human PC3 cells assessed as cells with irregular shape at 10 uM incubated for 24 hrs by phase contrast microscopy; assay type: functional, cell-based
Outline: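 LN229 and PC3 cells, 12×10^4 per well in 6-well plates, treated with 10 µM compound for 24 h. Senescence-associated β-gal staining: fixed in 2% formaldehyde/0.2% glutaraldehyde for 10 min at RT, stained with 1 mg/mL X-gal at 37 °C for 24 h without CO2. Blue cells counted in at least 10 fields at 10x and given as percent of total; four independent experiments. Morphology viewed by phase contrast at ×100.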

Jurkat [15] = test: Antiproliferative activity against human Jurkat cells assessed as reduction in cell viability at 10 uM incubated for 48 hrs by cell titer-glo assay; assay type: functional, cell-based; outline: as §3
LN-229 [16] = test: Antiproliferative activity against human LN229 cells assessed as reduction in cell viability at 10 uM incubated for 48 hrs in presence of Cu2+ ion by MTT assay; assay type: functional, cell-based; outline: as §2
Granta-519 [17] = test: Induction of apoptosis in human GRANTA-519 cells assessed as increase in caspase-3/7 activation at 10 uM incubated for 48 hrs by luminometric caspase-glo 3/7 assay; assay type: functional, cell-based
Outline: (§5)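 Cells in RPMI or DMEM with 10% heat-inactivated FBS and penicillin/streptomycin, 37 °C, 5% CO2, treated with 10 µM compound for 48 h. Caspase-3 and caspase-7 activity read by luminescent Caspase-Glo 3/7 assay, reported as fold induction over untreated cells; mean ± SD of three independent experiments, each in triplicate.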

PC-3 [18] = test: Antiproliferative activity against human PC3 cells assessed as reduction in cell viability at 10 uM incubated for 48 hrs in presence of Fe2+ ion by MTT assay; assay type: functional, cell-based; outline: as §2
LN-229 [19] = test: Cell cycle arrest in human LN229 cells assessed as cell accumulation at G2/M phase at 10 uM incubated for 24 hrs by propidium iodide staining based flow cytometry analysis relative to control; assay type: functional
Jurkat [20] = test: Cell cycle arrest in human Jurkat cells assessed as decrease in cell accumulation at G2 phase at 10 uM incubated for 24 hrs by propidium iodide staining based flow cytometry analysis; assay type: functional
LN-229 [21] = test: Cell cycle arrest in human LN229 cells assessed as cell accumulation at G1 phase at 10 uM incubated for 48 hrs by propidium iodide staining based flow cytometry analysis relative to control; assay type: functional
LN-229 [22] = test: Induction of cell morphological changes in human LN229 cells assessed as cell shrinkage at 10 uM incubated for 24 to 48 hrs by phase contrast microscopy; assay type: functional, cell-based; outline: as §4
Jurkat [23] = test: Antiproliferative activity against human Jurkat cells assessed as reduction in cell viability incubated for 48 hrs by cell titer-glo assay; assay type: functional, cell-based; outline: as §1
Z-138 [24] = test: Induction of apoptosis in human Z138 cells assessed as increase in caspase-3/7 activation at 10 uM incubated for 48 hrs by luminometric caspase-glo 3/7 assay; assay type: functional, cell-based; outline: as §5
MCF7 [25] = test: Antiproliferative activity against human MCF7 cells assessed as reduction in cell viability at 10 uM incubated for 48 hrs by cell titer-glo assay; assay type: functional, cell-based; outline: as §3
PC-3 [26] = test: Induction of apoptosis in human PC3 cells assessed as necrotic cells at 10 uM incubated for 24 hrs by annexin V-FITC and propidium iodide staining based flow cytometry analysis (reference value: 0.30 %); assay type: functional
MCF7 [27] = test: Antiproliferative activity against human MCF7 cells assessed as reduction in cell viability incubated for 48 hrs by cell titer-glo assay; assay type: functional, cell-based; settings: MCF7, 48 h; outline: as §1

Activity [6] [%]	Compound	IC50 (Fibroblast) [µM]	IC50 (LN-229 [1]) [µM]	Activity (PC-3 [2])	Activity (LN-229 [3])	Activity (LN-229 [4])	IC50 (Z-138 [5]) [µM]	Activity (PC-3 [7])	Activity (Granta-519 [8])	Activity (LN-229 [9]) [%]	Activity (PC-3 [10]) [%]	Activity (Z-138 [11])	Activity (Homo sapiens)	Activity (PC-3 [12])	Activity (PC-3 [13]) [%]	Activity (PC-3 [14])	Activity (Jurkat [15])	Activity (LN-229 [16])	Activity (Granta-519 [17])	Activity (PC-3 [18])	other results
> 99	CN(CCNCc1ccccn1)CCNCc1ccccn1	20.5	6.84	inactive	Active	Active	4.85	Active	Active	20.2	0.8	Active	Active	Active	14.27	Active	Active	inactive	Active	Active	Activity (LN-229 [19]): 22.1%; Activity (Jurkat [20]): Active; Activity (LN-229 [21]): 66.1%; Activity (LN-229 [22]): Active; IC50 (Jurkat [23]): 1.99 µM; Activity (Z-138 [24]): Active; Activity (MCF7 [25]): Active; Activity (PC-3 [26]): 1.78%; IC50 (MCF7 [27]): 3.13 µM
> 99	c1ccc(CNCCN(CCNCc2ccccn2)Cc2ccc3ccccc3c2)nc1	29.7	6.3	inactive	Active	Active	3.07	Active	Active	14.4	0.63	Active	Active	Active	14.7	Active	Active	inactive	Active	Active	Activity (LN-229 [19]): 22.1%; Activity (Jurkat [20]): Active; Activity (LN-229 [21]): 74.7%; Activity (LN-229 [22]): Active; IC50 (Jurkat [23]): 3.17 µM; Activity (Z-138 [24]): Active; Activity (MCF7 [25]): Active; Activity (PC-3 [26]): 1.53%; IC50 (MCF7 [27]): 3.19 µM
